Laboratory results taken from ChEMBL document CHEMBL1145425, “Antitumor agents 259. Design, syntheses, and structure-activity relationship study of desmosdumotin C analogs” (2007).
Values after ≈ are worked out from the molar mass of the structure shown.

Tests used:
Format in all cases: functional
KB [1] = assay: Cytotoxicity against human KB cells; conditions: read-out: ED50 (the source's name)
In short: (§1)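 Sulforhodamine B growth assay. Lines kept in RPMI-1640 with 25 mM HEPES, 0.25% sodium bicarbonate, 10% FBS and kanamycin. Trypsinized cells seeded at 1500–7500 per well, with compound added from DMSO-diluted stock. After 3 days, attached cells fixed with cold 50% TCA, stained with 0.4% SRB, dye solubilized, absorbance read at 562 nm. ED50 is 50% growth reduction, averaged over at least three independent determinations.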

KB [2] = assay: Cytotoxicity against human vincristine-resistant KB cells; conditions: read-out: ED50 (the source's name); in short: as §1
A-431 = assay: Cytotoxicity against human A431 cells; conditions: read-out: ED50 (the source's name); in short: as §1
A549 = assay: Cytotoxicity against human A549 cells; conditions: read-out: ED50 (the source's name); in short: as §1
HCT-8 = assay: Cytotoxicity against human HCT8 cells; conditions: read-out: ED50 (the source's name); in short: as §1
HUVEC [3] = assay: Antiangiogenesis activity against HUVEC; conditions: Homo sapiens, read-out: ED50 (the source's name)
In short: (§2)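 HUVEC seeded at 1.5×10^3 per well in EGM-2; after 24 h (day zero) compound added in EGM-2 at 2× the desired concentration. Day-zero plate stained with crystal violet. Remaining plates kept 72 h at 37 °C, then stained with 0.5% crystal violet in 20% MeOH. Dye eluted with 1:1 EtOH:0.1 M sodium citrate and read at 540 nm. Run per the NCI Angiogenesis Resource Center protocol.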

PC-3 = assay: Cytotoxicity against human PC3 cells; conditions: read-out: ED50 (the source's name); in short: as §1
HUVEC [4] = assay: Cytotoxicity against HUVEC; conditions: Homo sapiens, read-out: ED50 (the source's name); in short: as §2
1A9 = assay: Cytotoxicity against human 1A9 cells; conditions: read-out: ED50 (the source's name); in short: as §1

SMILES	EC50 (KB [1]) [µg/mL]	EC50 (KB [2]) [µg/mL]	EC50 (A-431) [µg/mL]	EC50 (A549) [µg/mL]	EC50 (HCT-8) [µg/mL]	EC50 (HUVEC [3]) [µg/mL]	EC50 (PC-3) [µg/mL]	EC50 (HUVEC [4]) [µg/mL]	EC50 (1A9) [µg/mL]
COC1=C(C)C(=O)/C(=C(O)/C=C/c2ccc(C)cc2)C(=O)C1(C)C	3.9 (≈ 11.9 µM)	1.9 (≈ 5.82 µM)	5.1 (≈ 15.6 µM)	4.3 (≈ 13.2 µM)	4.1 (≈ 12.6 µM)	< 4	8.2 (≈ 25.1 µM)	2.4 (≈ 7.35 µM)	
COC1=C(C)C(O)=C(C(=O)/C=C/c2ccccc2)C(=O)C1(C)C [DESMOSDUMOTIN C]	4 (≈ 12.8 µM)	3 (≈ 9.6 µM)	5.1 (≈ 16.3 µM)	3.5 (≈ 11.2 µM)	3.7 (≈ 11.8 µM)	< 4	11.1 (≈ 35.5 µM)	2.1 (≈ 6.72 µM)	3.5 (≈ 11.2 µM)
CCC1=C(OC)C(CC)(CC)C(=O)C(C(=O)/C=C/c2ccccc2)=C1O	2.8 (≈ 7.9 µM)	1.2 (≈ 3.39 µM)	5.4 (≈ 15.2 µM)	3.4 (≈ 9.59 µM)	2.8 (≈ 7.9 µM)		7.7 (≈ 21.7 µM)		2.1 (≈ 5.92 µM)
COC1=C(C)C(=O)/C(=C(O)/C=C/c2cccc(OC)c2)C(=O)C1(C)C	3.3 (≈ 9.64 µM)	2.4 (≈ 7.01 µM)	4.5 (≈ 13.1 µM)	2.8 (≈ 8.18 µM)	2.9 (≈ 8.47 µM)	< 4	14.3 (≈ 41.8 µM)	1.6 (≈ 4.67 µM)	2.9 (≈ 8.47 µM)
CCC1=C(OC)C(CC)(CC)C(=O)C(C(=O)/C=C/c2ccc(CC)cc2)=C1O	3.6 (≈ 9.41 µM)	2.6 (≈ 6.8 µM)	9.8 (≈ 25.6 µM)	3.8 (≈ 9.93 µM)	8.5 (≈ 22.2 µM)		15 (≈ 39.2 µM)		3.8 (≈ 9.93 µM)
COC1=C(C)C(=O)/C(=C(O)/C=C/c2nccs2)C(=O)C1(C)C	4.3 (≈ 13.5 µM)	3 (≈ 9.39 µM)	6 (≈ 18.8 µM)	3.5 (≈ 11 µM)	5.1 (≈ 16 µM)	< 4	10.8 (≈ 33.8 µM)	1.6 (≈ 5.01 µM)	3.5 (≈ 11 µM)
COC1=C(C)C(=O)/C(=C(O)/C=C/c2ccc(O)cc2)C(=O)C1(C)C	3.8 (≈ 11.6 µM)	3.8 (≈ 11.6 µM)	14.9 (≈ 45.4 µM)	3.1 (≈ 9.44 µM)	14.8 (≈ 45.1 µM)	< 4	> 20	4 (≈ 12.2 µM)	2.9 (≈ 8.83 µM)
COC1=C(C)C(=O)/C(=C(O)/C=C/c2ccc(F)cc2)C(=O)C1(C)C	3.7 (≈ 11.2 µM)	2.7 (≈ 8.17 µM)	4.1 (≈ 12.4 µM)	3.3 (≈ 9.99 µM)	3.6 (≈ 10.9 µM)	< 4	7.2 (≈ 21.8 µM)	2 (≈ 6.05 µM)	
COC1=C(C)C(=O)/C(=C(O)/C=C/c2cc(C)cc(C)c2)C(=O)C1(C)C	3.1 (≈ 9.11 µM)	1.6 (≈ 4.7 µM)	4 (≈ 11.8 µM)	4.3 (≈ 12.6 µM)	2.9 (≈ 8.52 µM)	< 4	8.8 (≈ 25.9 µM)	2.5 (≈ 7.34 µM)	
CCC1=C(OC)C(CC)(CC)C(=O)C(C(=O)/C=C/c2ccc(C)cc2)=C1O	3 (≈ 8.14 µM)	1 (≈ 2.71 µM)	10.3 (≈ 28 µM)	4.6 (≈ 12.5 µM)	9.4 (≈ 25.5 µM)		15 (≈ 40.7 µM)		4.3 (≈ 11.7 µM)
COC1=CC(O)=C(C(=O)/C=C/c2ccccc2)C(=O)C1(C)C	4.1 (≈ 13.7 µM)	2.9 (≈ 9.72 µM)	7 (≈ 23.5 µM)	> 5	3.3 (≈ 11.1 µM)		14.2 (≈ 47.6 µM)	> 20	3.6 (≈ 12.1 µM)
COC1=C(C)C(=O)/C(=C(O)/C=C/c2cccc3ccccc23)C(=O)C1(C)C	2.8 (≈ 7.73 µM)	1.3 (≈ 3.59 µM)	4.1 (≈ 11.3 µM)	3.6 (≈ 9.93 µM)	2.3 (≈ 6.35 µM)	< 4	9 (≈ 24.8 µM)	1.8 (≈ 4.97 µM)	
CCCC1=C(OC)C(CCC)(CCC)C(=O)/C(=C(O)\C=C\c2ccccc2)C1=O	0.6 (≈ 1.51 µM)	0.8 (≈ 2.02 µM)	1.9 (≈ 4.79 µM)	1.4 (≈ 3.53 µM)	1.4 (≈ 3.53 µM)		3.3 (≈ 8.32 µM)		1.5 (≈ 3.78 µM)
